Measured values published in ChEMBL document CHEMBL1124840 (J Med Chem, 1990).
Activity calls are given as the source filed them. The rule behind the calls is not given here. Positions of bridges follow the written chain, without caps; N, C: chain ends. Non-standard residues stand in square brackets, D forms with d. Residues, ends and D or L forms follow the SMILES beside them. Pen = CC(C)(S)[C@H](N)C(=O)O; hCys = N[C@@H](CCS)C(=O)O; Sar = CNCC(=O)O

Tests used:
Oryctolagus cuniculus [1] = species: Oryctolagus cuniculus; assay: No contractile activity was observed up to 10 uM concentration in rabbit aortic rings relative to angiotensin II; NA = no activity; type: functional; settings: Aorta
Summary of the method: (§1)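 Aortic rings were taken from male New Zealand white rabbits (2–2.5 kg) and tested at analogue concentrations up to 10 µM. Potency is relative to the AII concentration/response curve run at the same time on a paired ring from the same aorta.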

[2] = biological target: T1, Angiotensin II receptor (AT-1) type-1 (Rattus norvegicus, UniProt P29089+P25095); assay: Concentration required to 50% inhibition in specific binding of [125- I]A-II to Angiotensin II receptor in rat uterine membrane; type: cell membranes
T1 sequence (P29089 whole entry): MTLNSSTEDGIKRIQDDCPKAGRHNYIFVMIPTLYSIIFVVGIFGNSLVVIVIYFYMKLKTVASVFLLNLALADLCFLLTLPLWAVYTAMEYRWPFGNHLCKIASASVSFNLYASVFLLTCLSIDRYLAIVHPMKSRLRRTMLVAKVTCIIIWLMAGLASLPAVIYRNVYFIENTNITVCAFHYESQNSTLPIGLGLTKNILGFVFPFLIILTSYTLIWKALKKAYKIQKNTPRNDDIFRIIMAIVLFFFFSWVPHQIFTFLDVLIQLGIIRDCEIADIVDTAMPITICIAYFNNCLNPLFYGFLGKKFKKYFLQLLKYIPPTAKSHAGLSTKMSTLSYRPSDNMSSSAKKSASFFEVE
T1 sequence (P25095 whole entry): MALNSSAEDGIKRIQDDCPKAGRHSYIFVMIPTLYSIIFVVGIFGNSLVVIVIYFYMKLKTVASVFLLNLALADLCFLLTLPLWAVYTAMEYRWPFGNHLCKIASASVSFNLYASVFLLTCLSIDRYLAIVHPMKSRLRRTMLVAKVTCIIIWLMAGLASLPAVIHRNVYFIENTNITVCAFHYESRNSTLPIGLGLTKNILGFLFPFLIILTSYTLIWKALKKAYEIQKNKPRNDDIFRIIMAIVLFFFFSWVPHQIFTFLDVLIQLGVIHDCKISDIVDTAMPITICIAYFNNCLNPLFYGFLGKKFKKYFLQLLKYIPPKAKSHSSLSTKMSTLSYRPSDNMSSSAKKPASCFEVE
Summary of the method: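 Rat uterine membranes were homogenized in ice-cold Dulbecco's PBS with 5 mM EDTA, spun at 1500g then 100000g, and resuspended in 2 mM EGTA/50 mM Tris-HCl pH 7.5. Nonspecific binding was defined with 10 µM AII. IC50 came from nonlinear least-squares fits, triplicate means.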

Oryctolagus cuniculus [3] = species: Oryctolagus cuniculus; assay: No contractile activity was observed up to 10 uM concentration in rabbit aortic rings; NA = no activity; type: functional; settings: Aorta
Summary of the method: (§2)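 Aortic rings were taken from male New Zealand white rabbits (2–2.5 kg) and tested at analogue concentrations up to 10 µM. pD2 was calculated from the analogue's concentration/response curve.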

Oryctolagus cuniculus [4] = species: Oryctolagus cuniculus; assay: Contractile activity in rabbit aortic rings.; type: functional, Aorta; summary of the method: as §2
Oryctolagus cuniculus [5] = species: Oryctolagus cuniculus; assay: Contractile activity in rabbit aortic rings relative to angiotensin II.; type: functional, Aorta; summary of the method: as §1
[6] = biological target: Type-1 angiotensin II receptor (Oryctolagus cuniculus) (UniProt P34976); assay: pA2 value for Angiotensin II receptor
Chain of Type-1 angiotensin II receptor (Oryctolagus cuniculus) (P34976 whole entry, looked up): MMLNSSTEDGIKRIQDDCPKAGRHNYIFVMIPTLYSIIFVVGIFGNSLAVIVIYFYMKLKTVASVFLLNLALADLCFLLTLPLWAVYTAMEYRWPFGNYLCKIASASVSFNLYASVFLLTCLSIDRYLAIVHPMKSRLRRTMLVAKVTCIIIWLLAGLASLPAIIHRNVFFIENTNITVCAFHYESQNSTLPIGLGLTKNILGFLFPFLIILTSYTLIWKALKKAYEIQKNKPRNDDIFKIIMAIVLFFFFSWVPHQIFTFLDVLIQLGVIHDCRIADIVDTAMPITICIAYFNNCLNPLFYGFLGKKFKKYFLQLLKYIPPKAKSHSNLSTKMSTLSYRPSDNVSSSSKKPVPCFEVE

Row | IC50 [2] [nM] | Kb [6] [nM] | Compound | Relative potency (Oryctolagus cuniculus [1]) | pD2 (Oryctolagus cuniculus [3]) | pD2 (Oryctolagus cuniculus [4]) | Relative potency (Oryctolagus cuniculus [5])
1 | 10000 | – | CC(=O)NCSC[C@H](NC(=O)[C@H](CCCN=C(N)N)NC(=O)[C@@H](N)CC(=O)O)C(=O)N[C@@H](Cc1ccc(O)cc1)C(=O)N[C@H](CSCNC(C)=O)C(=O)N[C@@H](Cc1c[nH]cn1)C(=O)N1CCC[C@H]1C(=O)N[C@@H](Cc1ccccc1)C(=O)O | inactive | inactive | – | –
2 | > 10000 | – | CC(=O)NCSC[C@H](NC(=O)[C@H](Cc1ccc(O)cc1)NC(=O)[C@@H](CSCNC(C)=O)NC(=O)[C@H](CCCN=C(N)N)NC(=O)[C@@H](N)CC(=O)O)C(=O)N[C@@H](Cc1c[nH]cn1)C(=O)N1CCC[C@H]1C(=O)N[C@@H](Cc1ccccc1)C(=O)O | inactive | inactive | – | –
3 | 43 | – | NC(N)=NCCC[C@H](NC(=O)[C@@H](N)CC(=O)O)C(=O)N[C@H]1CSSC[C@@H](C(=O)N[C@@H](Cc2c[nH]cn2)C(=O)N2CCC[C@H]2C(=O)N[C@@H](Cc2ccccc2)C(=O)O)NC(=O)[C@H](Cc2ccc(O)cc2)NC1=O | – | – | <5 | <0.0001
4 | 10000 | – | CC(=O)NCSC[C@H](NC(=O)[C@H](CCCN=C(N)N)NC(=O)[C@@H](N)CC(=O)O)C(=O)N[C@@H](Cc1ccc(O)cc1)C(=O)N[C@@H](CSCNC(C)=O)C(=O)N[C@@H](Cc1c[nH]cn1)C(=O)N1CCC[C@H]1C(=O)N[C@@H](Cc1ccccc1)C(=O)O | – | – | <5 | <0.0001
5 | 1.3 | – | CC1(C)SSC[C@H](NC(=O)[C@H](CCCN=C(N)N)NC(=O)[C@@H](N)CC(=O)O)C(=O)N[C@@H](Cc2ccc(O)cc2)C(=O)N[C@@H]1C(=O)N[C@@H](Cc1c[nH]cn1)C(=O)N1CCC[C@H]1C(=O)N[C@@H](Cc1ccccc1)C(=O)O (H-DRCY[Pen]HPF-OH; disulfide 3-5) | – | – | 5.8 | 0.001
6 | 13 | – | NC(N)=NCCC[C@H](NC(=O)[C@@H](N)CC(=O)O)C(=O)N[C@H]1CSSCC[C@@H](C(=O)N[C@@H](Cc2c[nH]cn2)C(=O)N2CCC[C@H]2C(=O)N[C@@H](Cc2ccccc2)C(=O)O)NC(=O)[C@H](Cc2ccc(O)cc2)NC1=O (H-DRCY[hCys]HPF-OH; disulfide 3-5) | – | – | 6.98 | 0.012
7 | 2.6 | – | CC1(C)SSC(C)(C)[C@@H](C(=O)N[C@@H](Cc2c[nH]cn2)C(=O)N2CCC[C@H]2C(=O)N[C@@H](Cc2ccccc2)C(=O)O)NC(=O)[C@H](Cc2ccc(O)cc2)NC(=O)[C@H]1NC(=O)[C@H](CCCN=C(N)N)NC(=O)[C@@H](N)CC(=O)O (H-DR[Pen]Y[Pen]HPF-OH; disulfide 3-5) | – | – | 5 | 0.0001
8 | 0.9 | 0.813 | CC[C@H](C)[C@H](NC(=O)[C@@H]1CCCN1C(=O)[C@H](Cc1c[nH]cn1)NC(=O)[C@@H]1CCSSCC[C@H](NC(=O)[C@H](CCCN=C(N)N)NC(=O)CNC)C(=O)N[C@@H](Cc2ccc(O)cc2)C(=O)N1)C(=O)O (H-[Sar]R[hCys]Y[hCys]HPI-OH; disulfide 3-5) | inactive | inactive | – | –
9 | 15 | – | H-DRCYIHPF-OH | – | – | 7.68 | 0.092
10 | 20 | – | H-DRVYCHPF-OH | – | – | 7.21 | 0.031

Further lines, the compound ahead of its results:

Row | Compound | IC50 [2] [nM] | Kb [6] [nM] | Relative potency (Oryctolagus cuniculus [1]) | pD2 (Oryctolagus cuniculus [3]) | pD2 (Oryctolagus cuniculus [4]) | Relative potency (Oryctolagus cuniculus [5])
11 | NC(N)=NCCC[C@H](NC(=O)[C@@H](N)CC(=O)O)C(=O)N[C@H]1CSSC[C@H](C(=O)N[C@@H](Cc2c[nH]cn2)C(=O)N2CCC[C@H]2C(=O)N[C@@H](Cc2ccccc2)C(=O)O)NC(=O)[C@H](Cc2ccc(O)cc2)NC1=O | 10000 | – | inactive | inactive | – | –
12 | NC(N)=NCCC[C@H](NC(=O)[C@@H](N)CC(=O)O)C(=O)N[C@@H]1CSSC[C@@H](C(=O)N[C@@H](Cc2c[nH]cn2)C(=O)N2CCC[C@H]2C(=O)N[C@@H](Cc2ccccc2)C(=O)O)NC(=O)[C@H](Cc2ccc(O)cc2)NC1=O | – | – | inactive | inactive | – | –
13 | CC1(C)SSC[C@@H](C(=O)N[C@@H](Cc2c[nH]cn2)C(=O)N2CCC[C@H]2C(=O)N[C@@H](Cc2ccccc2)C(=O)O)NC(=O)[C@H](Cc2ccc(O)cc2)NC(=O)[C@H]1NC(=O)[C@H](CCCN=C(N)N)NC(=O)[C@@H](N)CC(=O)O (H-DR[Pen]YCHPF-OH; disulfide 3-5) | 58 | – | – | – | 5 | 0.0001
14 | NC(N)=NCCC[C@H](NC(=O)[C@@H](N)CC(=O)O)C(=O)N[C@H]1CCSSC[C@@H](C(=O)N[C@@H](Cc2c[nH]cn2)C(=O)N2CCC[C@H]2C(=O)N[C@@H](Cc2ccccc2)C(=O)O)NC(=O)[C@H](Cc2ccc(O)cc2)NC1=O (H-DR[hCys]YCHPF-OH; disulfide 3-5) | 10 | – | – | – | 5.91 | 0.001
15 | NC(N)=NCCC[C@H](NC(=O)[C@@H](N)CC(=O)O)C(=O)N[C@H]1CCSSCC[C@@H](C(=O)N[C@@H](Cc2c[nH]cn2)C(=O)N2CCC[C@H]2C(=O)N[C@@H](Cc2ccccc2)C(=O)O)NC(=O)[C@H](Cc2ccc(O)cc2)NC1=O (H-DR[hCys]Y[hCys]HPF-OH; disulfide 3-5) | 2.1 | – | – | – | 8.48 | 0.49
16 | CC[C@H](C)[C@H](NC(=O)[C@H](Cc1ccc(O)cc1)NC(=O)[C@@H](NC(=O)[C@H](CCCNC(=N)N)NC(=O)[C@@H](N)CC(=O)O)C(C)C)C(=O)N[C@@H](Cc1cnc[nH]1)C(=O)N1CCC[C@H]1C(=O)N[C@@H](Cc1ccccc1)C(=O)O [ANGIOTENSIN II] | – | – | – | – | 8.81 | –
